Experimental data: PubChem BioAssay AID493160 (Sanford-Burnham Center for Chemical Genomics, 2011)
The campaign covered roughly 340,000 compounds. About 540 (0.16%) were called active. The full list was thinned out, with actives kept by preference. Unmarked numbers belong to inactive results.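 The calls were made as follows: active = inhibition above about 35% when tested at 20 µM (limit read from the data); inactive = the rest.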

The compounds below were run against Hexokinase HKDC1 (Homo sapiens) (UniProt Q2TB90) (assay: HKDC1 hexokinase inhibitors, primary screen, biochemical, fluorescence, uHTS (AID 493160;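 also: plate controls were DMSO wells with enzyme for no effect and DMSO wells lacking enzyme for full effect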)). Details: recombinant HKDC1, G6PDH/diaphorase resazurin coupled fluorescence; at 20 µM; hits give high values.
Method in brief: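 Material – in-house recombinant HK5 (HKDC1) enzyme · Quantity – HKDC1 at 5 µg/mL · Buffer or medium – pH 8.0 Tris buffer with 10 mM MgCl2 · Reagent – glucose with 1 mM ATP · Dosing – single 20 µM dose · Times – reaction time 90 min, room temperature, protected from light · Technique – resorufin fluorescence at 613 nm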

Sequence of Hexokinase HKDC1 (Homo sapiens) (Q2TB90 whole entry, looked up): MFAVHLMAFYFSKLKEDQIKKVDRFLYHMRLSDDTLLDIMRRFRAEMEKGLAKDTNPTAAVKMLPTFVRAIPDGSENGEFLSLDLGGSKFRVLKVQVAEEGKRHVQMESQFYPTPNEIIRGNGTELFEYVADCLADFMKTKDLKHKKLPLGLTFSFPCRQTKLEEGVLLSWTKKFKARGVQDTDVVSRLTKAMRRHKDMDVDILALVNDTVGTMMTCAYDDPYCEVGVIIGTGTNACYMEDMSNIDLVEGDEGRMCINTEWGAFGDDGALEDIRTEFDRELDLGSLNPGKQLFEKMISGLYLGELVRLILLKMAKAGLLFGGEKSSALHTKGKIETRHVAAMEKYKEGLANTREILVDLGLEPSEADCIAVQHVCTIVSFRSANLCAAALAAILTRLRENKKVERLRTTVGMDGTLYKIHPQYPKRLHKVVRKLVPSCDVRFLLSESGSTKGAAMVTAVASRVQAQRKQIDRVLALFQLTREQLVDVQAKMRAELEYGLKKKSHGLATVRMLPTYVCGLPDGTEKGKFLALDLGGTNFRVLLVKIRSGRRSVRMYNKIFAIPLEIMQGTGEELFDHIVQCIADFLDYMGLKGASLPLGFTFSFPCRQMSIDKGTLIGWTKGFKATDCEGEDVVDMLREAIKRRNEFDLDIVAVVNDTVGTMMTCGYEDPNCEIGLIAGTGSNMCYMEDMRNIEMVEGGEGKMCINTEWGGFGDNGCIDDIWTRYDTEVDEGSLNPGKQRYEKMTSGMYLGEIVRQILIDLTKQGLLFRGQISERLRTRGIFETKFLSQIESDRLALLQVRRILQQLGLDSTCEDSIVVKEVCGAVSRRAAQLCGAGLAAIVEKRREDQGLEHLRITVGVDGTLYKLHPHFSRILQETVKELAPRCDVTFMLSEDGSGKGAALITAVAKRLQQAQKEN

Row | Structure (SMILES) | inhibition
1 | O=S(N1CCCCCC1)C12CC3CC(CC(C3)C1)C2 (stereo not given) | -7.44%
2 | COc1cc(OC)c(C(=O)NCc2ccc3c(c2)OCO3)cc1OC | -0.69%
3 | Cc1ccc(-c2cnc(NC(=O)CCC(=O)N(C)Cc3ccccc3)n2C)cc1 | -3.47%
4 | COc1ccc(CN2CC(C(=O)NCCc3ccc(Cl)cc3)CC2=O)cc1 (stereo not given) | -3.16%
5 | C/C(=N\NC(=O)COc1ccc(C)cc1[N+](=O)[O-])c1ccc2c(c1)OCCO2 | 2.16%
6 | COc1cc(/C=C/C(=O)OCC(=O)N2CCOCC2)ccc1OCC#N | -1.34%
7 | CCCCCC1CC(COc2ccccc2)OC1=O (stereo not given) | -1.3%
8 | Cc1ccnc(SCC(=O)Nc2cccc(S(=O)(=O)N3CCOCC3)c2)n1 | 0.74%
9 | O=C(/C=C/c1cccc(C(F)(F)F)c1)N1CCN(c2ccccn2)CC1 | 3.47%
10 | CCCC(=O)N1CCC(CCC(=O)NC2CC2)CC1 | -4.77%
11 | Cc1nc2nc(COc3ccccc3)[nH]n2c(=O)c1C | 0.17%
12 | Cc1cc2cc3c(N)[nH]nc3nc2cc1C | 1.11%
13 | O=C(CC1NCCc2ccccc21)Nc1cccc(Cl)c1 (stereo not given) | 8.29%
14 | Cc1ccsc1C(=O)OCC(=O)c1cc(C)n(CC2CCCO2)c1C (stereo not given) | 1.95%
15 | CCOC(=O)C1=C(c2ccc(OC)cc2)C(=O)c2ccccc2C1=O | 81.4% (active)
16 | Cc1ccc(N(C(=O)c2ccc(S(=O)(=O)N(C)C)cc2)C2C=CS(=O)(=O)C2)cc1 (stereo not given) | -6.81%
17 | CCCCn1c(N)c(N(CCOC)C(=O)COc2c(C)cccc2C)c(=O)[nH]c1=O | -3.46%
18 | COc1ccccc1CNC(=O)[C@@H]1CCCN1C(=O)[C@@H]1Cc2ccccc2CN1C(=O)OC(C)(C)C | 3.72%
19 | O=C1COc2ccc(S(=O)(=O)Nc3ccc(OC(F)(F)F)cc3)cc2N1 | 2.53%
20 | CC(CNC(=O)c1ccc(N)cc1)NC(=O)c1ccc(N)cc1 (stereo not given) | -6.68%
21 | O=C(O)c1ccc(NS(=O)(=O)c2ccc3c(c2)C(=O)c2cc(S(=O)(=O)Nc4ccc(C(=O)O)cc4)ccc2-3)cc1 | 2.22%
22 | CC1(C)CC(=O)C=C(c2ccc3ncccc3c2)C1 | 11.6%
23 | N#CCSc1nc2ccc(N3CCOCC3)cc2c(=O)n1CCc1ccccc1 | 10.5%
24 | N#Cc1ccc(C2N=C(c3ccccc3)NO2)cc1 (stereo not given) | 0.41%
25 | Cc1cc(Cl)ccc1C(=O)C1CCCN(C(=O)CCN2CCCO2)C1 (stereo not given) | -7.55%
26 | CCN(CC)C(=O)[C@H]1CC(CC(=O)NCc2ccco2)C(=O)N2CCc3c([nH]c4ccccc34)[C@]12C (stereo not given in full) | -4.97%
27 | O=Cc1cn(-c2ccccc2)nc1-c1ccccn1 | -7.78%
28 | C=CCn1c(CCNC(=O)c2ccccc2F)nnc1SCC(=O)Nc1ccc(OC)cc1 | -6.44%

Row | Structure (SMILES) | inhibition
29 | COc1ccc(N(C(=O)c2cccnc2)S(=O)(=O)c2ccc(OC)c(OC)c2)cc1 | -5.15%
30 | COc1ccc(NC(=O)CSc2ccc(-c3ccco3)nn2)c(OC)c1 | 47.3% (active)
31 | CCS(=O)(=O)N1Cc2ccccc2CC1C(=O)Nc1ccc(OC)cc1OC (stereo not given) | -2.83%
32 | CCCCn1nnnc1NCc1cc(OC)c(OC)c(OC)c1 | 10.4%
33 | O=C(CSc1ccc(-c2ccco2)nn1)NCc1ccc2c(c1)OCO2 | -3.81%
34 | COc1ccc(C(=O)Nc2cc(S(=O)(=O)N3CCCC3)ccc2Cl)cc1 | 1.91%
35 | C/C=C/c1ccc(OCC(=O)NNC(=O)CN(C)S(=O)(=O)c2ccc(C)cc2)c(OC)c1 | 0.23%
36 | Cc1nn(C)c(C)c1NS(=O)(=O)c1ccc(OC(F)(F)F)cc1 | -3.33%
37 | CCN(Cc1ccccc1)S(=O)(=O)c1cc2c3c(c1)CCN3C(=O)CC2 | 4.66%
38 | Cc1nn(C)cc1S(=O)(=O)N1CCN(c2ccc(F)cc2)CC1 | -0.86%
39 | COc1cc(Cl)c(C)cc1NC(=O)CSc1nnc(CN2CCCC2)o1 | -4.86%
40 | Cc1cccc(-n2ncc3c(=O)[nH]c(SCC(=O)Nc4cc(C)on4)nc32)c1 | -3.1%
41 | CC(Cc1cccs1)N(Cc1ccc(Cl)cc1)C(=O)c1ccncc1 (stereo not given) | 3.31%
42 | Cc1ccc(Nc2nnc(SC(C)C(=O)NC3CC3)s2)cc1 (stereo not given) | -5.42%
43 | O=C(C[C@H]1C/C=C\C[C@@H](NC(=O)OCC2c3ccccc3-c3ccccc32)C(=O)O[C@@H](c2ccccc2)CNC1=O)N[C@H](CO)Cc1ccccc1 | -0.6%
44 | O=c1[nH]c2ccccc2n2c(-c3ccccc3)nnc12 | 46.7% (active)
45 | O=C(O)CCCCCCCCCC[n+]1ccccc1 | -10.3%
46 | CN(C(=O)CSc1cccc[n+]1[O-])C1CCCCC1 | -5.14%
47 | COc1ccc(Nc2ncc(C(=O)N3CCN(c4ccccc4OC)CC3)c3ccccc23)cc1 | 3.14%
48 | CC[C@@]1(C(=O)OC)N[C@H](CN(C)C(C)=O)[C@@H]2C(=O)N(C)C(=O)[C@@H]21 | -5.2%
49 | Cc1cc(=O)[nH]c2nnnn12 | 7.5%
50 | CCOC(=O)c1ccc2c(c1)nc(SCC(=O)NC(C)C)n2CC | -4.33%
51 | COC(=O)c1c(C)c(C)nc(N)c1C#N | 3.54%
52 | CC(=O)c1c(C)[nH]c(C(=O)COC(=O)c2cccc(S(=O)(=O)N(C)c3ccccc3)c2)c1C | 16.7%
53 | COc1ccc(C(C)C)cc1S(=O)(=O)Nc1ncn[nH]1 | -3.49%
54 | C=CCCN(Cc1ccccc1)S(=O)(=O)c1ccccc1Br | 2.98%
55 | Cc1cccc([C@@H]2[C@@H]3C(=O)N(C)C(=O)[C@@H]3[C@@H]3C(=O)Nc4ccccc4C(=O)N23)c1 | -0.25%
